Test results published in ChEMBL document CHEMBL1130145, “Synthesis, anti-human immunodeficiency virus and anti-hepatitis B virus activities of novel oxaselenolane nucleosides” (J Med Chem, 1997).

Assays:
CCRF-CEM = test: The cytotoxicity against CEM cells; format: functional, cell-based; settings: Homo sapiens
How it was run: (§1)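 Cytotoxicity tested at concentrations up to 100 μM in PBM, CEM and Vero cells.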

[1] = In vitro anti-HIV activity in peripheral blood mononuclear cells.; format: functional
How it was run: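 Antiviral assay in primary lymphocytes (peripheral blood mononuclear cells) infected with HIV-1; activity reported as EC50.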

[2] = Toxic activity against VERO cells.; format: toxicity, cell-based; settings: Chlorocebus sabaeus; how it was run: as §1
[3] = Toxic activity against peripheral blood mononuclear cells.; format: toxicity; how it was run: as §1
HepG2 = test: In vitro effective concentration against hepatitis B virus was determined in 2.2.15 cells; format: functional, cell-based; settings: Homo sapiens

Structure (SMILES)	IC50 (CCRF-CEM) [µM]	EC50 [1] [µM]	IC50 [2] [µM]	IC50 [3] [µM]	EC50 (HepG2) [µM]
Nc1ccn([C@@H]2C[Se][C@@H](CO)O2)c(=O)n1	> 100	2.4	> 100	> 100	
Nc1nc(=O)n([C@@H]2C[Se][C@@H](CO)O2)cc1F	> 100	> 10	> 100	> 100	
Nc1nc(=O)n([C@H]2C[Se][C@@H](CO)O2)cc1F	> 100	0.51	> 100	> 100	1.2
Nc1ccn([C@H]2C[Se][C@@H](CO)O2)c(=O)n1	> 100	0.88	> 100	> 100	1.2
Nc1ccn([C@@H]2CSC(CO)O2)c(=O)n1 (single isomer, unassigned) [LAMIVUDINE]	> 100	0.07	> 100	> 100	0.008
